{
  "source": "paper PMC5221453",
  "about": "(British Journal of Pharmacology, 2016)",
  "key": {"human S1P1 receptor": {"target": "human S1P1 receptor (Homo sapiens, UniProt P21453)", "sequence (P21453 whole entry)": "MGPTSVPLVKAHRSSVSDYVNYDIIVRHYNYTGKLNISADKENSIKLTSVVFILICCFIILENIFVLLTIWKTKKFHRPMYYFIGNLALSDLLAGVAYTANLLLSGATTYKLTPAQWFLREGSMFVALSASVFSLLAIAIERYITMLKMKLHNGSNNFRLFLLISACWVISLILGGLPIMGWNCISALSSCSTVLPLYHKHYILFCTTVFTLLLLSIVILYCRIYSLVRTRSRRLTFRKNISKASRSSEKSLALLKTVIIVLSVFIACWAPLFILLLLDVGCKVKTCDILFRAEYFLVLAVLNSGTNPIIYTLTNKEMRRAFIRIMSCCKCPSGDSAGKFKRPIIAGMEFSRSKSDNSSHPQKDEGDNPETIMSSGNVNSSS", "test": "Ca2+ mobilization assay, human S1P1 receptor-expressing cells", "format": "cell-based"}, "[1]": {"test": "Phase I multiple ascending dose trial: pharmacokinetic assessment", "format": "in vivo, human", "method_in_brief": "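Healthy men received oral test compound (0.125–0.75 mg, 10 per dose) for 21 days, fed. Blood was sampled on days 1–12, 14, 16, 18, 20–25, 28, 35, 42, 56 and 70. Parent and phosphate metabolite were measured in plasma and urine by validated LC/MS/MS, with LLOQ 0.05 ng·mL−1.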"}, "healthy subjects [2]": {"test_system": "healthy subjects", "test": "Phase I multiple ascending dose trial: heart rate and ECG", "format": "in vivo, human", "method_in_brief": "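Healthy men received oral test compound at 0.125–0.75 mg or placebo for 21 days, fed. Heart rate came from 24 h 12-lead Holter ECG against a day −1 baseline, with telemetry on day 1. Mean hourly rate was fitted by a linear mixed model with a pre-dose covariate. The 1–12 h nadir was compared by ANCOVA (day −1 covariate), giving LS mean differences versus placebo with 95% CI.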"}, "healthy subjects [3]": {"test_system": "healthy subjects", "test": "Phase I multiple ascending dose trial: peripheral lymphocyte counts", "format": "in vivo, human", "conditions": "0.75 mg, day 21", "method_in_brief": "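Healthy men received oral test compound (0.125–0.75 mg) or placebo for 21 days in the fed state. Absolute lymphocyte counts were taken at screening and on days −2, 1–12, 14, 16, 18, 20–25, 28, 35, 42, 56 and 70.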"}, "cynomolgus monkeys": {"test_system": "cynomolgus monkeys", "format": "in vivo, cynomolgus monkeys (Macaca fascicularis)", "conditions": "conscious monkeys, oral, doses up to 30 mg·kg^−1"}, "healthy subjects [4]": {"test_system": "healthy subjects", "test": "Phase I multiple ascending dose trial: adverse events", "format": "in vivo, human", "method_in_brief": "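Randomized, double-blind, placebo-controlled, parallel multiple-ascending-dose study in healthy men aged 18–45. Oral test compound was given at 0.125, 0.25, 0.5 or 0.75 mg (10 subjects per dose) or placebo (n = 10) over 21 days in the fed state. Follow-up visits were on days 28, 35, 42, 56 and 70. Adverse events were recorded throughout the study.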"}, "humans [5]": {"test_system": "humans", "conditions": "clinical dose 0.5 mg, ref Schmouder et al., 2012; cited from earlier work"}, "[6]": {"test_system": "cardiac Na+ and Ca2+ channels in HCMs", "test": "Cardiac Na+ and Ca2+ channels in HCMs", "format": "cell-based, human", "conditions": "data not shown"}, "humans [7]": {"test_system": "humans", "conditions": "cited from earlier work; for decrease in the lymphocyte count: psoriasis patients, ref Vaclavkova et al., 2014"}, "human S1P4 receptor": {"target": "T1, human S1P4 receptor (Homo sapiens, UniProt O95977)", "T1 sequence (O95977 1-384)": "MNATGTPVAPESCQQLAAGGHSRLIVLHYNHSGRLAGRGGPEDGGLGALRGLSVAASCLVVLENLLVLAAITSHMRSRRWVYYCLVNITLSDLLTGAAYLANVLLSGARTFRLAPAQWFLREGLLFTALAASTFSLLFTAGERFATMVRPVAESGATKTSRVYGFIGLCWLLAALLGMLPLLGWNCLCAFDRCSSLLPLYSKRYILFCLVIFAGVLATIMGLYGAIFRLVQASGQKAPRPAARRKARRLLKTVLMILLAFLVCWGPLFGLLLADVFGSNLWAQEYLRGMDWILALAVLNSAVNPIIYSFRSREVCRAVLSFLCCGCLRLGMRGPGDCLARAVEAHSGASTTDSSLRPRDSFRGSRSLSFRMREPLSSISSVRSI", "test": "Ca2+ mobilization assay, human S1P4 receptor-expressing cells", "format": "cell-based"}, "[8]": {"test": "Tissue distribution in rats", "format": "in vivo, SD rats", "conditions": "rat, single oral 1 mg·kg^−1 of amiselimod or fingolimod", "method_in_brief": "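SD rats fasted 15 h received a single oral 1 mg·kg−1 test compound without anaesthesia. Rats killed at 24 or 48 h were fed at 8 h. Plasma and heart homogenates underwent solid-phase extraction. Parent and phosphate metabolite were measured by LC–MS/MS. Parameters were derived by non-compartmental analysis. Dosing/sampling and analysis were done by separate researchers unaware of treatment.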"}, "human S1P3 receptor": {"target": "human S1P3 receptor (Homo sapiens, UniProt Q99500)", "sequence (Q99500 whole entry)": "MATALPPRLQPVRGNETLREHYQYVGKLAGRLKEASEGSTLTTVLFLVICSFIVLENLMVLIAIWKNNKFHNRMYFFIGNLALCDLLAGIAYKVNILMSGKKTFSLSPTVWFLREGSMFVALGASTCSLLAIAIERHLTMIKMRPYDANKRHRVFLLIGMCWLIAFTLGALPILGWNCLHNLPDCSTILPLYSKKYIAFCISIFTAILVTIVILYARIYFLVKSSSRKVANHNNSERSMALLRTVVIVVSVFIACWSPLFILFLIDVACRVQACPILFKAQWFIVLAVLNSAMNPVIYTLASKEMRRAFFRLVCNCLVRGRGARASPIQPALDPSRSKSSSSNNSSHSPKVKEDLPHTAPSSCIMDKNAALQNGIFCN", "test": "Ca2+ mobilization assay, human S1P3 receptor-expressing cells", "format": "cell-based"}, "[9]": {"test_system": "GIRK channels in human atrial myocytes", "test": "Human GIRK channel assay in human atrial myocytes", "format": "cell-based", "conditions": "20 μmol·L^−1 carbachol", "method_in_brief": "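Atrial myocytes were isolated from a human atrial specimen taken during cardiac surgery. GIRK current was recorded by whole-cell patch clamp at 37 ± 1°C and elicited by rapid superfusion with 20 μmol·L−1 carbachol. Current was read on a pulse to −100 mV from a −90 mV holding potential. Values were normalized to the carbachol-evoked increase. Four myocytes per condition were analysed by a blinded researcher.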"}, "[10]": {"conditions": "humans, ref Gergely et al., 2012, Brooks et al., 2013, Brossard et al.; cited from earlier work"}, "[11]": {"conditions": "healthy subjects receiving amiselimod, all doses"}},
  "note": "Read-outs that look alike come from different tables or passages of the source.",
  "data": [
    {"smiles": "CCCCCCCOc1ccc(CCC(N)(CO)CO)cc1C(F)(F)F.Cl", "note": "[Amiselimod, 2‐amino‐2‐{2‐[4‐(heptyloxy)‐3‐(trifluoromethyl)phenyl]ethyl}propan‐1,3‐diol hydrochloride]", "values": [
      {"measurement": "EC50", "setting": "human S1P1 receptor", "value": "> 1000", "unit": "nM"},
      {"measurement": "agonist activity at S1P1 receptors", "setting": "human S1P1 receptor; up to 1000 nmol·L^−1", "value": "no agonist activity"},
      {"measurement": "accumulation ratios (range)", "setting": "[1]; healthy subjects, after 21 day dosing", "value": "16–29"},
      {"measurement": "administered dose excreted in the urine", "setting": "[1]; healthy subjects, day 21", "value": "Less than 0.2%"},
      {"measurement": "mean t1/2", "setting": "[1]; healthy subjects, plasma, across 0.125–0.75 mg doses", "value": "380 to 420", "unit": "h"},
      {"measurement": "period of accumulation to steady state", "setting": "[1]; humans, inferred from long t1/2", "value": "approximately 10 weeks"},
      {"measurement": "nadir (1–12 h) mean hourly heart rate, LS mean", "setting": "healthy subjects [2]; 0.5 mg, day 1", "value": 62.213, "unit": "bpm"},
      {"measurement": "nadir (1–12 h) mean hourly heart rate, LS mean", "setting": "healthy subjects [2]; 0.75 mg, day 1", "value": 61.952, "unit": "bpm"},
      {"measurement": "ECG Holter transient AV conduction abnormalities, subjects", "setting": "healthy subjects [2]; 0.125–0.75 mg", "value": "five subjects"},
      {"measurement": "PR interval, QRS width, QT interval, QTcB interval, QTcF interval and RR interval", "setting": "healthy subjects [2]; 0.125–0.75 mg", "value": "not affected"},
      {"measurement": "decrease in heart rate versus placebo", "setting": "healthy subjects [2]; up to the 0.75 mg dose, day 1", "value": "no significant decrease"},
      {"measurement": "decrease in trough lymphocyte counts", "setting": "healthy subjects [3]", "value": 60, "unit": "%"},
      {"measurement": "effect on blood pressure", "setting": "cynomolgus monkeys", "value": "did not affect"},
      {"measurement": "effects on heart rate or ECG parameters (PR interval, QRS duration, QT interval, QTc)", "setting": "cynomolgus monkeys", "value": "no effects"},
      {"measurement": "mild AEs, subjects", "setting": "healthy subjects [4]; 0.125 mg", "value": 8, "unit": "subjects"},
      {"measurement": "moderate AEs, subjects", "setting": "healthy subjects [4]; 0.125 mg", "value": 1, "unit": "subjects"},
      {"measurement": "mild AEs, subjects", "setting": "healthy subjects [4]; 0.25 mg", "value": 4, "unit": "subjects"},
      {"measurement": "mild AEs, subjects", "setting": "healthy subjects [4]; 0.5 mg", "value": 9, "unit": "subjects"},
      {"measurement": "moderate AEs, subjects", "setting": "healthy subjects [4]; 0.5 mg", "value": 1, "unit": "subjects"},
      {"measurement": "mild AEs, subjects", "setting": "healthy subjects [4]; 0.75 mg", "value": 7, "unit": "subjects"},
      {"measurement": "moderate AEs, subjects", "setting": "healthy subjects [4]; 0.75 mg", "value": 1, "unit": "subjects"},
      {"measurement": "number of subjects reporting AEs", "setting": "healthy subjects [4]; [11]", "value": 28, "unit": "subjects"},
      {"measurement": "total number of AEs reported", "setting": "healthy subjects [4]; [11]", "value": 74, "unit": "AEs"},
      {"measurement": "severe AEs or serious AEs", "setting": "healthy subjects [4]; healthy subjects, during the study", "value": "no severe AEs or serious AEs"}
    ]},
    {"smiles": "CCCCCCCCc1ccc(CCC(N)(CO)CO)cc1", "note": "[Fingolimod, fingolimod]", "values": [
      {"measurement": "decrease in heart rate", "setting": "humans [5]", "value": 6.2, "unit": "bpm"},
      {"measurement": "effect on cardiac Na+ and Ca2+ channels", "setting": "[6]", "value": "did not affect"},
      {"measurement": "lymphocyte counts decreased below the baseline", "setting": "humans [7]; 0.5 mg, RRMS patients, ref Kappos et al., 2010", "value": 73, "unit": "%"}
    ]},
    {"smiles": "CCCCCCCCc1ccc(CC[C@](N)(CO)COP(=O)(O)O)cc1", "note": "[Fingolimod‐P, Fingolimod phosphate]", "values": [
      {"measurement": "EC50", "setting": "human S1P4 receptor; read-out: EC50 values (95% CI), S1P4, agonist activity, intracellular Ca2+ mobilization, geometric mean", "value": 66.3, "unit": "nM"},
      {"measurement": "heart AUC0–last", "setting": "[8]", "value": "17 182 ng·h·g^−1"},
      {"measurement": "heart Cmax", "setting": "[8]", "value": 479, "unit": "ng/g"},
      {"measurement": "plasma AUC0–last", "setting": "[8]", "value": 556, "unit": "ng·h/mL"},
      {"measurement": "effect on cardiac Na+ and Ca2+ channels", "setting": "[6]", "value": "did not affect"}
    ]},
    {"smiles": "CCCCCCCCCCCCC/C=C/[C@@H](O)[C@@H](N)COP(=O)(O)O", "note": "[S1P, sphingosine 1‐phosphate]", "values": [
      {"measurement": "EC50", "setting": "human S1P1 receptor", "value": 0.18, "unit": "nM"},
      {"measurement": "EC50", "setting": "human S1P4 receptor", "value": 82.7, "unit": "nM"},
      {"measurement": "EC50", "setting": "human S1P3 receptor", "value": 0.16, "unit": "nM"},
      {"measurement": "GIRK current reached, of the maximal current increase evoked by carbachol", "setting": "[9]", "value": "more than 90%"}
    ]},
    {"smiles": "CC(C)Oc1ccc(-c2nc(-c3cccc4c3CC[C@@H]4NCCO)no2)cc1C#N", "note": "[ozanimod]", "values": [
      {"measurement": "t1/2", "setting": "[10]", "value": 17.1, "unit": "h"},
      {"measurement": "lymphocyte count decrease from baseline", "setting": "humans [7]; 1 mg, healthy volunteers, ref Olson et al., 2013, Sandborn et al., 2015", "value": 65, "unit": "%"}
    ]},
    {"smiles": "CCC/N=C1\\S/C(=C\\c2ccc(OC[C@H](O)CO)c(Cl)c2)C(=O)N1c1ccccc1C", "note": "[ponesimod]", "values": [
      {"measurement": "t1/2", "setting": "[10]", "value": "21.7 to 33.4", "unit": "h"},
      {"measurement": "decrease in the lymphocyte count", "setting": "humans [7]; 20 mg, Phase II", "value": 56, "unit": "%"},
      {"measurement": "decrease in the lymphocyte count", "setting": "humans [7]; 40 mg, Phase II", "value": 65, "unit": "%"}
    ]},
    {"smiles": "CCc1cc(/C(C)=N/OCc2ccc(C3CCCCC3)c(C(F)(F)F)c2)ccc1CN1CC(C(=O)O)C1", "note": "[siponimod]", "values": [
      {"measurement": "t1/2", "setting": "[10]", "value": "21.9 to 36.3", "unit": "h"},
      {"measurement": "lymphocyte count decrease", "setting": "humans [7]; 2 mg, RRMS patients, Phase II, ref Selmaj et al., 2013", "value": 70, "unit": "%"}
    ]}
  ]
}
